Publication PMC2842482 (ACS chemical biology, 2010)
“And” between values parts separate entries of the source, which are not always exact repeats. Equal entries are not always repeated. Where two headings read alike, the source gives them in different places.

What was measured:
[1] = aqueous solution; cited from earlier work
Mn-hArgI = target: T1, Mn-hArgI (Homo sapiens, UniProt P05089); assay: Inhibition of Mn-hArgI by L-Orn and L-Leu; format: biochemical
T1 sequence (P05089 1-322): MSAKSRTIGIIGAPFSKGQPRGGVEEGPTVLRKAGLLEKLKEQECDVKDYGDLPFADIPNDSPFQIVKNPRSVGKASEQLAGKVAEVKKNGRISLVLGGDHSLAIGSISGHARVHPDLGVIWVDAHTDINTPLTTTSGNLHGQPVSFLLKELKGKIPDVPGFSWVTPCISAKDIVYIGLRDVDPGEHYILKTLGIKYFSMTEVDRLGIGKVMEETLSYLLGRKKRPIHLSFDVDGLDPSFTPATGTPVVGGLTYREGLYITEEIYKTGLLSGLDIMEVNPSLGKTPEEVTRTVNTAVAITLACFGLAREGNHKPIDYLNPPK

Co-hArgI = target: T2, Co-hArgI (Homo sapiens, UniProt P05089); assay: Inhibition of Co-hArgI by L-Orn and L-Leu; format: biochemical
T2 sequence (P05089 1-322): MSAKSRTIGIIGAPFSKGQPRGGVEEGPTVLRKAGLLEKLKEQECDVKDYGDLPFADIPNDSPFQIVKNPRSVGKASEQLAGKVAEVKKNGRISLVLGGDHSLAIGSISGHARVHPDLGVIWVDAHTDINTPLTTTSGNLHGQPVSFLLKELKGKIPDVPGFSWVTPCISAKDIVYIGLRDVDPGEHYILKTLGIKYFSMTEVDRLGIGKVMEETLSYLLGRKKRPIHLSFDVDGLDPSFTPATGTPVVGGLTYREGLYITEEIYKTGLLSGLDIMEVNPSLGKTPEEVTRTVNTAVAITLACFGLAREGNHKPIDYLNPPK

hArgII = conditions: cited from earlier work
rat Arginase I = rat Arginase I at pH 9.0; cited from earlier work
[2] = cited from earlier work
[3] = rat enzyme; cited from earlier work
[4] = Serum stability in pooled human serum; format: in vitro ADME; conditions: 1 μM enzyme, 37 °C
Method in brief: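 Purified His-tagged hArgI (E. coli BL21, IMAC, metal-loaded with 10 mM CoCl2 or MnSO4, 15 min at 50–55 °C) added at 1 µM to pooled human serum at 37 °C. Aliquots taken at time points and tested in triplicate for hydrolysis of 1 mM L-Arg. Rate versus time fitted to a single exponential or a biphasic decay model to give t1/2.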

[5] = Steady-state kinetics of L-Arg hydrolysis by purified hArgI; format: biochemical; conditions: for kcat: hydrolysis of L-Arg, 100 mM Hepes buffer; for Fold change KM L-Arg: pH 7.4 vs pH 8.5; for Km: read-out: KM L-Arg
Method in brief: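 His6-TEV-tagged human ArgI expressed in E. coli BL21 and IMAC-purified. Loaded with 10 mM CoCl2 or MnSO4 (15 min, 50–55 °C), then exchanged into 100 mM HEPES/10% glycerol, pH 7.4. Concentration taken from A280 in 6 M guanidinium. Enzyme-started reactions quenched with 12 N HCl after 30 s. Urea derivatised with DAMO/thiosemicarbazide/Fe3+ (COLDER) by 15 min boiling, read at A530 with L-Arg blanks. At least triplicate; Michaelis–Menten fit.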

[6] = pH rate dependence of manganese and cobalt arginase; format: biochemical; conditions: for apparent pKa of kcat vs pH (one-pKa model) / apparent pKa of 1/KM vs pH, lower pKa / apparent pKa of 1/KM vs pH, upper pKa: 37 °C; for apparent pKa of kcat vs pH (one-pKa model): Co-hArgI value tentative; for apparent pKa of 1/KM vs pH, lower pKa / apparent pKa of 1/KM vs pH, upper pKa: bell shaped curve; for ascending limb pKa of kcat/KM vs pH (fit) / descending limb pKa of kcat/KM vs pH (fit): two pKa Henderson-Hasselbach model
Method in brief: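 Mn- or Co-substituted enzyme assayed at 37 °C, at least in triplicate, in 100 mM buffers: acetate (pH 5–5.5), MES (6–6.5), HEPES (7–7.8), Tris (8–9), Capso (9–10.5). L-Arg ranged 30 µM–80 mM depending on pH. Michaelis–Menten fits gave kcat and KM. kcat/KM versus pH fitted to a Henderson–Hasselbalch form for ascending and descending pKa, with Segel correction. Log kcat and 1/KM plotted versus pH.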

melanoma cell line A375 = conditions: for IC50: A375 melanoma cells, MTT
[7] = Thermal denaturation by circular dichroism; format: physicochemical; conditions: 100 mM phosphate buffer, pH 7.4, θ222
Method in brief: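 Co-substituted enzyme at 6 µM in 100 mM phosphate, pH 7.4. Molar ellipticity at 222 nm monitored from 25 to 90 °C. Fraction denatured calculated as the ratio to the ellipticity of fully unfolded protein. Data fitted to a modified logistic equation for the transition midpoint.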

[8] = Kinetics of deactivation in HEPES buffer with added Co^2+; format: physicochemical; conditions: 100 mM HEPES, pH 7.4, 37 °C, in the presence of 500 μM Co^2+
[9] = tested on: hepatocellular carcinoma cell line, Hep3b; assay: In vitro cytotoxicity; format: cell-based, human

NC(N)=NCCN1CCNCCNCCNCC1.[Zn+2]
apparent pKa of guanidinium deprotonation [1]: 5.9

CC(C)C[C@H](N)C(=O)O [L-Leu, L-Leucine]
Ki (Mn-hArgI; Ki L-Leu, pH 7.4): 390 ± 40 µM | Ki (Mn-hArgI; Ki L-Leu, pH 8.5): 640 ± 40 µM | Fold change Ki L-Leu (Mn-hArgI; pH 7.4 vs pH 8.5): (1.6) fold | Ki (Co-hArgI; Ki L-Leu, pH 7.4): 480 ± 50 µM | Ki (Co-hArgI; Ki L-Leu, pH 8.5): 1300 µM | Fold change Ki L-Leu (Co-hArgI; pH 7.4 vs pH 8.5): (2.7) fold | Ki (hArgII): 1000 ± 100 µM

NCCC[C@H](N)C(=O)O [L-Orn, L-Ornithine]
Ki (Mn-hArgI; read-out: Ki L-Orn, pH 7.4): 2400 µM | Ki (Mn-hArgI; read-out: Ki L-Orn, pH 8.5): 530 ± 60 µM | Ki (Co-hArgI; read-out: Ki L-Orn, pH 7.4): 76 ± 16 µM | Ki (Co-hArgI; read-out: Ki L-Orn, pH 8.5): 50 ± 7 µM | Ki (Co-hArgI; read-out: Ki L-Orn, pH 8.5, 37 °C): 64 ± 9 µM

NCCCC[C@H](N)C(=O)O [L-Lys]
Ki (rat Arginase I): 900 µM

B1: metallo-β-lactamase from B. cereus: metallo-β-lactamase from B. cereus with Mn^2+ or Co^2+ cofactor (protein, UniProt P04190 31-257, looked up)
Metallo-beta-lactamase type 2: SQKVEKTVIKNETGTISISQLNKNVWVHTELGSFNGEAVPSNGLVLNTSKGLVLVDSSWDDKLTKELIEMVEKKFQKRVTDVIITHAHADRIGGIKTLKERGIKAHSTALTAELAKKNGYEEPLGDLQTVTNLKFGNMKVETFYPGKGHTEDNIVVWLPQYNILVGGCLVKSTSAKDLGNVADAYVNEWSTSIENVLKRYRNINAVVPGHGEVGDKGLLLHTLDLLK
modifications: Mn2+ or Co2+ cofactor
pKa ([2]; Co^2+ as the cofactor): 6.9 | pKa ([2]; with Mn^2+): 8.4

B2: bovine carboxypeptidase A: bovine carboxypeptidase A with Mn^2+ or Co^2+ as cofactor (protein, UniProt P00730 111-419, looked up)
Carboxypeptidase A1: ARSTNTFNYATYHTLDEIYDFMDLLVAEHPQLVSKLQIGRSYEGRPIYVLKFSTGGSNRPAIWIDLGIHSREWITQATGVWFAKKFTEDYGQDPSFTAILDSMDIFLEIVTNPDGFAFTHSQNRLWRKTRSVTSSSLCVGVDANRNWDAGFGKAGASSSPCSETYHGKYANSEVEVKSIVDFVKDHGNFKAFLSIHSYSQLLLYPYGYTTQSIPDKTELNQVAKSAVEALKSLYGTSYKYGSIITTIYQASGGSIDWSYNQGIKYSFTFELRDTGRYGFLLPASQIIPTAQETWLGVLTIMEHTLNNLY
modifications: Mn2+ or Co2+ cofactor
acidic limb kinetic pKa ([2]; Co^2+ substitution): 5.3 | acidic limb kinetic pKa ([2]; Mn^2+ as a cofactor): 6.4

B3: rat Mn-ArgI: rat Arginase I with Mn^2+, literature comparator (protein, UniProt P07824 1-323, looked up)
Arginase-1: MSSKPKPIEIIGAPFSKGQPRGGVEKGPAALRKAGLVEKLKETEYNVRDHGDLAFVDVPNDSPFQIVKNPRSVGKANEQLAAVVAETQKNGTISVVLGGDHSMAIGSISGHARVHPDLCVIWVDAHTDINTPLTTSSGNLHGQPVAFLLKELKGKFPDVPGFSWVTPCISAKDIVYIGLRDVDPGEHYIIKTLGIKYFSMTEVDKLGIGKVMEETFSYLLGRKKRPIHLSFDVDGLDPVFTPATGTPVVGGLSYREGLYITEEIYKTGLLSGLDIMEVNPTLGKTPEEVTRTVNTAVALTLSCFGTKREGNHKPETDYLKPPK
modifications: Mn2+ cofactor
TM [3]: 75 °C

B4: Mn-hArgI: recombinant human Arginase I with the native di-nuclear Mn^2+ cofactor (protein, UniProt P05089 1-322, looked up)
Arginase-1: MSAKSRTIGIIGAPFSKGQPRGGVEEGPTVLRKAGLLEKLKEQECDVKDYGDLPFADIPNDSPFQIVKNPRSVGKASEQLAGKVAEVKKNGRISLVLGGDHSLAIGSISGHARVHPDLGVIWVDAHTDINTPLTTTSGNLHGQPVSFLLKELKGKIPDVPGFSWVTPCISAKDIVYIGLRDVDPGEHYILKTLGIKYFSMTEVDRLGIGKVMEETLSYLLGRKKRPIHLSFDVDGLDPSFTPATGTPVVGGLTYREGLYITEEIYKTGLLSGLDIMEVNPSLGKTPEEVTRTVNTAVAITLACFGLAREGNHKPIDYLNPPK
modifications: Mn2+ cofactor
t½ of activity (single exponential loss) [4]: 4.8 ± 0.8 h | kcat ([5]; pH 7.4, 37 °C): 300 ± 12 s⁻¹ and 300 s⁻¹ | Fold change KM L-Arg [5]: (1. 4) fold | Km ([5]; pH 7.4, 37 °C, listed as Mn-ArgI): 2330 µM | Km ([5]; pH 8.5): 1600 µM | apparent pKa of kcat vs pH (one-pKa model) [6]: 8.1 ± 0.05 | apparent pKa of 1/KM vs pH, lower pKa [6]: 7.1 ± 0.1 and 7.1 | apparent pKa of 1/KM vs pH, upper pKa [6]: 10.7 ± 0.3 and 10.7 | fold increase of rate (kcat) with pH ([6]; over the pH range studied (log slope = 0.5)): more than 30 fold | log kcat slope ([6]; pH 6 to pH 8.5): 0.5 | ascending limb pKa of kcat/KM vs pH (fit) [6]: 8.4 ± 0.1 | descending limb pKa of kcat/KM vs pH (fit) [6]: 11.0 ± 0.1 | IC50 (melanoma cell line A375): 0.0041 ± 0.0001 µM

B5: Co-hArgI: Co^2+ substituted human Arginase I, recombinant, His6-tagged, expressed in E. coli (protein, UniProt P05089 1-322, looked up)
Arginase-1: MSAKSRTIGIIGAPFSKGQPRGGVEEGPTVLRKAGLLEKLKEQECDVKDYGDLPFADIPNDSPFQIVKNPRSVGKASEQLAGKVAEVKKNGRISLVLGGDHSLAIGSISGHARVHPDLGVIWVDAHTDINTPLTTTSGNLHGQPVSFLLKELKGKIPDVPGFSWVTPCISAKDIVYIGLRDVDPGEHYILKTLGIKYFSMTEVDRLGIGKVMEETLSYLLGRKKRPIHLSFDVDGLDPSFTPATGTPVVGGLTYREGLYITEEIYKTGLLSGLDIMEVNPSLGKTPEEVTRTVNTAVAITLACFGLAREGNHKPIDYLNPPK
modifications: Co2+ substituted; His6 tag
TM (mid-point temperature for unfolding) [7]: 74 °C | t½ of activity (monophasic sigmoidal loss) [8]: 45 ± 2 h | kcat ([5]; pH 7.4, 37 °C): 240 ± 14 s⁻¹ and 240 s⁻¹ | Fold change KM L-Arg [5]: (1.4) fold | Km ([5]; pH 7.4, 37 °C): 190 ± 40 µM | Km ([5]; pH 8.5): 140 ± 10 µM | fold lower IC50 than Mn-hArgI ([9]; Hep3b): 15 fold | fold lower IC50 value ([9]; human hepatocellular carcinoma and melanoma cell lines): 12-15 fold | apparent pKa of kcat vs pH (one-pKa model) [6]: 5.2 ± 0.1 | apparent pKa of 1/KM vs pH, lower pKa [6]: 7.2 ± 0.1 | apparent pKa of 1/KM vs pH, upper pKa [6]: 9.7 ± 0.1 and 9.7 | log kcat slope ([6]; pH 5 - 6): 0.43 | log kcat slope ([6]; pH 6 – 10.5): ~ 0.03 and 0.03 | ascending limb pKa of kcat/KM vs pH (fit) [6]: 7.4 ± 0.1 | descending limb pKa of kcat/KM vs pH (fit) [6]: 10.0 ± 0.1 | fold increase in cytotoxicity vs Mn-hArgI (melanoma cell line A375): ~ 13 fold | IC50 (melanoma cell line A375): 0.00032 ± 6e-05 µM
